Test [1] concerns Mus musculus. In words: Minimum effective dose measures the in vivo N-methyl-D-aspartate glutamate receptor antagonist activity of compound and its ability to protect mice from lethality induced by 200 mg/kg ip injection of NMDA. It counts as functional. The note with it: route intraperitoneal, read-out: MED. Put shortly: (§1)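 Mice were given the compound ip 30 min before an ip challenge of NMDA at 200 mg/kg, a dose lethal to ≥95% of animals. Survival was scored with five animals tested per dose. MED was taken as the lowest dose protecting >50% of animals, meaning at least three of five survived.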

Test [2] in a line: In vitro inhibition of 40 uM NMDA induced depolarization in rat cortical slices.
Test [3] deals with Glutamate NMDA receptor. In words: Displacement of [3H]CGS-19,755 from glutamate recognition site of N-methyl-D-aspartate glutamate receptor complex. It counts as protein-complex assay, Rattus norvegicus.
Test [4] deals with Mus musculus. In words: Minimum effective dose measures the in vivo NMDA antagonist activity of compound and its ability to protect mice from lethality induced by 200 mg/kg ip injection of NMDA. It counts as functional. The note with it: route intraperitoneal; for minimal effective dose: Mus musculus, ip, read-out: MED; for MED: NMDA challenge 200 mg/kg, 200 mg/kg. The gist of the method: as §1

The target of test [5] is Glutamate NMDA receptor. In words: In vitro compound's ability to displace [3H]-CGS-19,755 binding as a measure of its affinity for the glutamate recognition site on the NMDA receptor complex. It counts as protein-complex assay.

Molecules are shown by their SMILES.

In the case of `O=C(O)C1Cc2cc(Cc3nnn[nH]3)ccc2CN1` (stereo not drawn), the minimal effective dose with Mus musculus [1] is over 160 mg/kg. Further, half-maximal inhibition in test [2] (IC50) required 36.6 µM.

For `O=C(O)[C@@H]1C[C@H]2CC(CP(=O)(O)O)CC[C@H]2N1` (stereo partly drawn), the minimal effective dose with Mus musculus [1] was over 160 mg/kg. Further, the results for the IC50 (at Glutamate NMDA receptor [3]; in test [2]) were over 10 µM and over 100 µM, respectively.

With `O=C(O)[C@H]1C[C@@H](Cc2nnn[nH]2)CCN1`, the minimal effective dose in the test with Mus musculus [4] worked out at 5 mg/kg. In addition, half-maximal inhibition in test [2] (IC50) required 4.2 µM.

Regarding `O=C(O)C1Cc2cc(CP(=O)(O)O)ccc2CN1` (stereo not drawn), the minimal effective dose in the test on Mus musculus [1] is over 160 mg/kg. Moreover, the values for the half-maximal inhibitory concentration (IC50) (on Glutamate NMDA receptor [3]; in test [2]) were 13.8 µM and 34.4 µM, respectively.

For `O=C(O)C1CC2CC(Cc3nnn[nH]3)CCC2CN1` (stereo not drawn), in the test with Mus musculus [1], the minimal effective dose was over 160 mg/kg. For the same compound, the IC50 at Glutamate NMDA receptor [3] is over 10 µM; in test [2] it was over 100 µM.

With `CN1CCC2(CCCC(CP(=O)(O)O)C2)CC1C(=O)O` (stereo not drawn), the minimal effective dose in the test with Mus musculus [4] was over 160 mg/kg. The compound also gave a 50% inhibitory concentration (IC50) on Glutamate NMDA receptor [5] of over 10 µM.

With `O=C(O)C1NCCC2CC(Cc3nnn[nH]3)CCC21` (stereo not drawn), the minimal effective dose with Mus musculus [1] came to 160 mg/kg. Moreover, the half-maximal inhibitory concentration (IC50) in test [2] worked out at 7.8 µM.

For the compound `O=C(O)[C@@H]1C[C@H]2CC(Cc3nnn[nH]3)CC[C@H]2N1` (stereo partly drawn), the minimal effective dose in the test on Mus musculus [1] was over 160 mg/kg. The concentration for half-maximal inhibition (IC50) was over 10 µM on Glutamate NMDA receptor [3] and over 100 µM in test [2].

For `O=C(O)C1CC2CC(CP(=O)(O)O)CCC2CN1` (stereo not drawn), in the test on Mus musculus [1], the minimal effective dose was over 160 mg/kg. In addition, the figures for the IC50 (on Glutamate NMDA receptor [3]; in test [2]) were over 10 µM and over 100 µM, respectively.

Consider `O=C(O)C1CC2C[C@@H](Cc3nnn[nH]3)CCC2CN1` (stereo in doubt; 32a), for which the MED in the test with Mus musculus [4] came out at 2.5 mg/kg. Half-maximal inhibition in test [2] (IC50) was put at 1.39 µM.

Regarding `O=C(O)C1CC2C[C@@H](Cc3nnn[nH]3)CCC2CN1` (stereo in doubt; 32b), the MED in the test on Mus musculus [4] amounted to 40 mg/kg. The IC50 in test [2] was found to be 4.8 µM.

Take `O=C(O)[C@@H]1C[C@H](CP(=O)(O)O)CCN1` [SELFOTEL]: in test [2], 1.6 µM corresponded to half-maximal inhibition (IC50).

Values taken from ChEMBL document CHEMBL1126277, “6-substituted decahydroisoquinoline-3-carboxylic acids as potent and selective conformationally constrained NMDA receptor antagonists” (J Med Chem, 1992).
